FGF22 binding: binders of recombinant human FGF22 by thermal shift; activity (Tm shift, normalised), % at 9.99 µM; Q9HCT0; SYPRO orange fluorescence; percent of sucrose octasulfate shift, DMSO zero; 340,000 tested, 1.5% active;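 active = mean Tm shift, scaled 0 neutral to 100 positive control, at about 1.3% or above, every replicate too, limit read from the data; inconclusive = no clear call, values can overlap the other calls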
Target sequence (Q9HCT0 whole entry, looked up): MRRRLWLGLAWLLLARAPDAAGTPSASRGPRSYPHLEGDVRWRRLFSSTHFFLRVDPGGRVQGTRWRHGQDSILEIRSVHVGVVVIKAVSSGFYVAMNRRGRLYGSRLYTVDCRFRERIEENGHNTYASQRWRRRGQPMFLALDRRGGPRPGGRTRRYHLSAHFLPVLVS
PGC1a acetyl inh: modulators of PGC1a acetylation. inhibition, % at 15.6 µM. 350,000 tested, 0.17% active. AID 651687. U2OS PGC1a acetylation, AlphaScreen anti-acetyl-lysine; with virally co-expressed GCN5 acetyltransferase;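 active = every replicate shows inhibition of at least 40%; inconclusive = mean inhibition at least 40% but some replicate below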;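 also: 0% = neutral control wells and 100% = positive control wells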
rRNA inh HTS: selective bacterial rRNA inhibition in E. coli. E. coli WT GFP vs humanized-ribosome RFP mutants, fluorescence, 24 h; active compounds read low; DMSO median 0, no signal -100. AID 720706. 350,000 tested, 1.6% active. GFP signal change (wild-type ribosome), % (test concentration not listed);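 active = significant combined selectivity score with lowered wild-type GFP, culture density cut under 30%, mutant RFP and density less affected; inactive = any of these conditions unmet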
HIV Env fusion: HIV envelope-mediated fusion inhibition; AID 651610; inhibition, % at 12.3 µM; 360,000 tested, 1.1% active; HeLa-JRFL Env/CEM21 cell fusion, luciferase;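 active = mean replicate inhibition score of at least 50 and every replicate individually at or above 50; inconclusive = only one of the two criteria met; inactive = mean below 50 and not all replicates reaching 50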;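 also: 0% = plate neutral controls and 100% = maraviroc near 300 nM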
ERAP1 HTS inh: ERAP1 (human) enzyme inhibition; AID 652197; inhibition, % at 10.7 µM; 340,000 tested, 0.15% active; recombinant ERAP1, Leu-AMC fluorescence, 60 min; Q9NZ08;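 active = mean replicate inhibition of at least 30%, or all replicates individually reaching that 30% level; inactive = mean below 30% and not every replicate reaching it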;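 also: 0% = neutral control wells and 100% = L-leucinethiol positive control wells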
Cneo AK release: Cryptococcus neoformans lysis via adenylate kinase release; C. neoformans lysis, adenylate kinase release luminescence, 4 h; normalised: neutral wells 0, clomiphene wells 100; lysis activity, % at 15 µM; 360,000 tested, 0.2% active; AID 651654;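 active = mean lysis activity across replicates of at least 80%, whatever share of replicates individually reach that level; inactive = mean lysis activity below 80%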
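Schedule: static 4 h at 37 °C with compound, 1 h detection; system: C. neoformans cells; benchmarks: Clomiphene as positive control; buffer or medium: fresh YPD medium; measure: luminescence rise reflecting yeast cell lysis; measured by: luminescent adenylate kinase detection reagent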
Numbers without * were called inactive; ? = inconclusive; . = no result given; [ ] = remark or other dose. This is a sample that favours compounds with a hit; in the whole collection about 3.5% have one here.

SMILES	FGF22 binding	PGC1a acetyl inh	rRNA inh HTS	HIV Env fusion	ERAP1 HTS inh	Cneo AK release
CS(=O)(=O)N(CC(=O)N1CCCCC1)c1cccc(F)c1	0	-16	10	14	4	.
CC1(C)OC(=O)C=C[C@]2(C)[C@H]3CC[C@@]4(C)[C@H](c5ccoc5)OC(=O)[C@H]5O[C@]54[C@]3(C)C(=O)C[C@@H]12	17*	0	1	33	3	1
COC(=O)C(C)N(C(=O)c1cccc2ccccc12)c1c(C)cccc1C (stereo not given)	.	-36	.	78*	.	.
Cc1cccn2c(Nc3ccccc3)c(-c3ccccn3)nc12	0	-3	-43*	11	-4	13
O=C(Nc1ccccc1F)N1CCCCN2[C@H](CO)[C@H](c3ccc(-c4cccnc4)cc3)[C@@H]2C1	0	5	0	.	0	-2
Cc1cccc(CS(=O)(=O)c2nnc([C@H](Cc3ccccc3)NC(=O)OC(C)(C)C)o2)c1	.	60*	.	.	.	-1
CC(C)(C)Cc1nc2ccccc2n1CCc1ccccc1	.	-20	.	-4	.	11
O=S(=O)(NC1=NCCC1)c1cccs1	.	5	.	13	.	-1
O=C(COC(=O)c1cc([N+](=O)[O-])ccc1NCc1ccccc1)NCc1ccccc1Cl	1	.	7	-11	-2	.
COc1ccc(/C=N/NC(=O)c2sc(C)nc2C)cc1	43*	7	12	-5	8	.
C[C@@H]1CN([C@@H](C)CO)C(=O)Cc2cc(NC(=O)C3CCCCC3)ccc2O[C@@H]1CN(C)S(=O)(=O)c1ccccc1	0	2	-1	.	0	3
CCN(CC(=O)Nc1ccccc1OC)CC(=O)Nc1c(Cl)ccc(C)c1Cl	41	-1	-26*	-5	-2	0
Nc1nc2ccc(Cl)cc2[nH]1	43*	7	3	0	-10	2
CN(C)c1ccc(C(=O)Nc2cc(C(F)(F)F)ccc2-n2cncn2)cc1	.	8	.	.	.	1
COc1ccc(NC(=O)N(C)C[C@H]2Oc3ccc(NC(=O)NC(C)C)cc3C(=O)N([C@H](C)CO)C[C@H]2C)cc1	0	1	5	.	-1	0
CC(=O)c1ccc(OCC(=O)Nc2ccc(N3CCCCC3)cc2)cc1	0	7	2	6	3	-6
O=C(NCC[C@@H]1CC[C@@H](NC(=O)C2CC2)[C@@H](CO)O1)Nc1ccc(Cl)cc1	0	-5	-35	-27[16.7 µM]	-2	-1
O=C(O)c1ccc(N/N=C/C2=C(N3CCOCC3)C(=C\c3ccccc3)/CC2)cc1	0	-11	-36*	6	10	-1
CC(C)NC(=O)N(C)C[C@@H]1OCCCC[C@@H](C)Oc2ccc(NC(=O)c3ccncc3)cc2C(=O)N([C@@H](C)CO)C[C@H]1C	0	6	2	12[16.7 µM]	-2	6
O=C(O)CC1=C(O)C(=O)N(c2ccccc2)C1c1ccc(Cl)cc1 (stereo not given)	.	-10	.	.	.	0
COc1ccc(Nc2ncnc3c2cnn3Cc2ccc(C)cc2)cc1	.	3	.	30	.	2
CSCCC(N=C1NS(=O)(=O)c2ccccc21)C(=O)NCc1ccccc1F (stereo not given)	0	-4	-2	-39	1	-1
C[C@H](O)C#Cc1ccc2c(c1)O[C@@H](CN(C)C(=O)C1CCCCC1)[C@@H](C)CN([C@H](C)CO)S2(=O)=O	0	7	-1	-6[16.7 µM]	-1	-1
COc1ccc2c(c1)[nH]c1c(N3CCN(Cc4ccc5c(c4)OCO5)CC3)ncnc12	.	.	.	97*	.	0
COc1ccc([N+](=O)[O-])cc1NC(=O)C(C)OC(=O)c1ccccc1C(=O)c1ccc(Cl)cc1 (stereo not given)	0	.	-4	85*	-3	.
SMILES	FGF22 binding	PGC1a acetyl inh	rRNA inh HTS	HIV Env fusion	ERAP1 HTS inh	Cneo AK release
CCOc1cc(-c2cn(S(=O)(=O)c3cccc4nsnc34)nc2N)cc(OCC)c1OCC	.	-9	.	66*	.	0
Cc1c(CC(=O)NCCCC(=O)O)c(=O)oc2cc3occ(-c4ccccc4)c3cc12	0	5	-2	-11	-1	-3
O=S(=O)(c1ccccc1)c1ccc(C(F)(F)F)cn1	44*	5	2	3	-8	.
C[C@@H]1CN([C@@H](C)CO)C(=O)Cc2cc(NS(=O)(=O)c3cccs3)ccc2O[C@H]1CN(C)Cc1ccc(Cl)c(Cl)c1	0	10	-3	61*[16.7 µM]	0	2
S=c1nc(-c2cccc(Cl)c2)[nH][nH]1	0	-12	-3	-5	9	.
CCCN1C(=O)c2ccc(C(=O)Nc3ccccc3C(=O)O)cc2C1=O	0	0	-21*	-37	-3	-3
CC(=O)N1CC(C)Sc2ccc(S(=O)(=O)NC3CCCCC3C)cc21 (stereo not given)	0	-3	-23	2	-1	10
CSc1nc2nccc(/C=C\c3ccccc3)n2n1	.	50*	.	4	.	-1
COc1ccc(-c2csc(NC(=O)c3c(C)noc3C)n2)cc1	0	-3	-6	-14	0	2
O=C1C(=C(I)I)c2ccccc2-c2ccccc21	0	.	-46	43	36*	.
CCN1CCN(S(=O)(=O)c2ccc(Cl)c(C(=O)Nc3ccccc3N3CCCC3)c2)CC1	0	-15	3	80*	1	1
Cc1nn(Cc2ccccc2)c(C)c1NC(=O)CSc1nc2c(c(C(F)(F)F)n1)CCc1ccccc1-2	.	.	.	-14	.	.
COc1ccc(CC(=O)Nc2cccc(S(=O)(=O)N3CCCCCC3)c2)cc1OC	.	1	.	68*	.	1
C[C@H]1CN([C@@H](C)CO)C(=O)c2cc(C#CCN(C)C)cnc2O[C@@H]1CN(C)C(=O)Nc1cccc(F)c1	0	0	4	-2[16.7 µM]	3	113*
CC(C)NC(=O)Nc1ccc2c(c1)C(=O)N([C@H](C)CO)C[C@@H](C)[C@H](CN(C)Cc1ccc(C(=O)O)cc1)OCCCC[C@H](C)O2	0	7	5	12[16.7 µM]	-1	-3
S=C(NCCc1cccc(Cl)c1)NC1CCCCC1	0	-1	-56	-45	0	88*
C[n+]1ccccc1/C=C/c1c(F)cccc1F	0	-14	11	24	17	0
N#C[C@H]1[C@@H](c2ccccc2/C=C/c2ccccc2)[C@@H](CO)N1S(=O)(=O)c1cccc(F)c1	.	-9	1	58*[16.7 µM]	-3	.
CSc1ccc(CN2CCC(C)(Oc3ccccc3F)C2)cc1 (stereo not given)	0	.	4	-21	0	0
C[C@@H]1CN([C@H](C)CO)C(=O)c2cccc(NC(=O)Nc3ccc(C(F)(F)F)cc3)c2O[C@H]1CN(C)C(=O)Nc1cccc2ccccc12	0	6	0	78*[16.7 µM]	-1	0
O=C(C[C@H]1CC[C@@H]2[C@H](COC[C@@H](O)CN2CC2CC2)O1)NCc1ccc(Cl)cc1	0	-1	0	.	-1	-1
Cc1ccc(C2(C)NC(=O)N(CC(=O)c3ccc4c(c3)OCCO4)C2=O)cc1 (stereo not given)	0	4	-1	.	0	0
O=C(Nc1ccc(S(=O)(=O)N2CCCC2)cc1)c1ccc(CN2CCOCC2)cc1	.	25	.	74*	.	-1
Cn1cccc1/C=C(/C#N)c1ccc(F)cc1	0	.	-9	-6	-2	0
COc1ccc(-n2c(SCC(N)=O)nc3sc4c(c3c2=O)CCC4)cc1	43*	-2	10	-19	2	3
COc1ccc(NC(=O)CCN2C(=O)C3C4C=CC(C4)C3C2=O)cc1 (stereo not given)	0	-3	5	10	8	-3
CCC(=O)N(c1ccc(C(=O)O)cc1)c1nc(-c2ccc(OC)cc2)c(C)s1	44*	.	16	24	1	.
